One assay has as its target T1, K638A HCN2 C-terminus (Mus musculus, UniProt O88703, K638A).
T1 sequence (O88703 443-645 K638A): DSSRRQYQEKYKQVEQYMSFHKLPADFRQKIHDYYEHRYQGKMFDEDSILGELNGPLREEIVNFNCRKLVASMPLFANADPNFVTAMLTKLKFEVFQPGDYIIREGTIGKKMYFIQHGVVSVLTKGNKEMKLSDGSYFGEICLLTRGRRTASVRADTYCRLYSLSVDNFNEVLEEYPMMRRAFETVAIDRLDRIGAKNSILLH
Nature of the assay: ITC binding to K638A HCN2 C-terminus. In a few lines: (§1)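 HCN2 C-linker/CNBD point mutant (residues 443–645) expressed from an HMT-tagged pET28 vector in Rosetta DE3 pLacI cells, induced 4 h. […] Integrated heats fitted to a one- or two-site independent binding model; ≥3 replicates.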

A further assay addresses T2, D631A HCN2 C-terminus (Mus musculus, UniProt O88703, D631A).
T2 sequence (O88703 443-645 D631A): T1 sequence (O88703 443-645 K638A) with D189A, A196K
Nature of the assay: ITC binding to D631A HCN2 C-terminus. The settings on record: for Kd: two-site model, mean ± SEM.

A further assay deals with T3, I636D HCN2 C-terminus (Mus musculus, UniProt O88703, I636D).
T3 sequence (O88703 443-645 I636D): T1 sequence (O88703 443-645 K638A) with I194D, A196K
Kind of assay: ITC binding to I636D HCN2 C-terminus.

Assay [1] concerns the target T4, R632A-HMT HCN2 C-linker/CNBD (Mus musculus, UniProt O88703, R632A).
T4 sequence (O88703 443-645 R632A): T1 sequence (O88703 443-645 K638A) with R190A, A196K
Kind of assay: ITC binding to R632A-HMT protein. The settings on record: two trials.

In the next assay the target is T5, L633A HCN2 C-terminus (Mus musculus, UniProt O88703, L633A).
T5 sequence (O88703 443-645 L633A): T1 sequence (O88703 443-645 K638A) with L191A, A196K
Kind of assay: ITC binding to L633A HCN2 C-terminus. The method in brief:
as §1

The next assay addresses T6, I636A HCN2 C-terminus (Mus musculus, UniProt O88703, I636A).
T6 sequence (O88703 443-645 I636A): T1 sequence (O88703 443-645 K638A) with I194A, A196K
Kind of assay: ITC binding to I636A HCN2 C-terminus.

The next assay addresses T7, I630A HCN2 C-terminus (Mus musculus, UniProt O88703, I630A).
T7 sequence (O88703 443-645 I630A): T1 sequence (O88703 443-645 K638A) with I188A, A196K
Kind of assay: ITC binding to I630A HCN2 C-terminus. As to conditions: for Kd: two-site model, mean ± SEM. The method in brief: as §1

The next assay has as its target T8, R591A HCN2 C-terminus (Mus musculus, UniProt O88703, R591A).
T8 sequence (O88703 443-645 R591A): T1 sequence (O88703 443-645 K638A) with R149A, A196K
Kind of assay: ITC binding to R591A HCN2 C-terminus. In a few lines: as §1

The target in assay [2] is T9, wild-type HCN2 C-terminus (Mus musculus, UniProt O88703).
T9 sequence (O88703 443-645): T1 sequence (O88703 443-645 K638A) with A196K
Nature of the assay: ITC binding to wild-type HCN2 C-terminus. The settings on record: for n: Wild type, mean ± SEM.

The next assay deals with T10, T592A HCN2 C-terminus (Mus musculus, UniProt O88703, T592A).
T10 sequence (O88703 443-645 T592A): T1 sequence (O88703 443-645 K638A) with T150A, A196K
Nature of the assay: ITC binding to T592A HCN2 C-terminus. The method in brief:
as §1

The next assay has as its target T11, R635A HCN2 C-terminus (Mus musculus, UniProt O88703, R635A).
T11 sequence (O88703 443-645 R635A): T1 sequence (O88703 443-645 K638A) with R193A, A196K
Kind of assay: ITC binding to R635A HCN2 C-terminus. The settings on record: stoichiometry, single-site model, four trials, three from Ng et al., 2016.

Assay [3] has as its target T9, wild-type HCN2 C-terminus. The settings on record: previously found; ref Ng et al., 2016; cited from earlier work.
The next assay concerns the target T12, D634A HCN2 C-terminus (Mus musculus, UniProt O88703, D634A).
T12 sequence (O88703 443-645 D634A): T1 sequence (O88703 443-645 K638A) with D192A, A196K
Nature of the assay: ITC binding to D634A HCN2 C-terminus. As to conditions: for Kd: two-site model, mean ± SEM. The method in brief:
as §1

The subject of a further assay is HCN2 C-terminus. As to conditions: 10 and 25 µM HCN2 C-terminus, very high ligand levels; ref Ng et al., 2016; cited from earlier work.
The test system of another assay is HCN2 channel. As to conditions: cited from earlier work.
Setting [4] is: single-site independent binding model, mean ± SEM.
Setting [5] is: stoichiometry, single-site model.
Where [6] appears, read: stoichiometry of high-affinity event.
[7] abbreviates: stoichiometry of low-affinity event.
Setting [8] is: high-affinity event, two-site model, mean ± SEM.
[9] abbreviates: low-affinity event, two-site model, mean ± SEM.
[10] abbreviates: read-out: Kd Site 1, model input from ITC.
Where [11] appears, read: read-out: Kd Site 2, model input from ITC.
The mark [12] stands for this setting: read-out: Kd Site 3, model input from ITC.
Setting [13] is: read-out: Kd Site 4, model input from ITC.
Setting [14] is: single-site independent binding model, mean ± SEM, c value <1.
The mark [15] stands for this setting: slope of ΔH at 10°C and 25°C, data of Chow et al., 2012.

Residue numbers refer to the chain shown, from its start. Read-outs that look alike come from different tables or passages of the source.

Regarding cGMP, the Kd at K638A HCN2 C-terminus (setting [4]) is 14700 ± 2040 nM; on D631A HCN2 C-terminus (high-affinity event), 210 ± 60 nM; on D631A HCN2 C-terminus (low-affinity event), 4780 ± 880 nM; at I636D HCN2 C-terminus (setting [8]), 210 ± 70 nM; at I636D HCN2 C-terminus (setting [9]) it was 1760 ± 510 nM; on I636D HCN2 C-terminus (setting [10]), 210 nM. Besides, the Kd was 1760 nM at I636D HCN2 C-terminus (setting [11]); 1760 nM at I636D HCN2 C-terminus (setting [12]); 1760 nM on I636D HCN2 C-terminus (setting [13]); 16500 ± 3200 nM at L633A HCN2 C-terminus (setting [4]); 240 ± 20 nM at I636A HCN2 C-terminus (setting [8]); 3230 ± 150 nM at I636A HCN2 C-terminus (setting [9]). For the same compound, the Kd on I636A HCN2 C-terminus (setting [10]) worked out at 240 nM; on I636A HCN2 C-terminus (setting [11]), 3230 nM; at I636A HCN2 C-terminus (setting [12]) it was 3230 nM; at I636A HCN2 C-terminus (setting [13]), 3230 nM; at I630A HCN2 C-terminus (high-affinity event) it was 490 ± 110 nM; on I630A HCN2 C-terminus (low-affinity event) it was 7780 ± 310 nM. In addition, the Kd on R591A HCN2 C-terminus (setting [14]) amounted to 322000 ± 26700 nM; at T592A HCN2 C-terminus (setting [14]), 184000 ± 2690 nM; on D634A HCN2 C-terminus (high-affinity event) it was 540 ± 100 nM; at D634A HCN2 C-terminus (low-affinity event), 8040 ± 1320 nM. Besides, the n at K638A HCN2 C-terminus (setting [5]) amounted to 0.47 ± 0.09; at D631A HCN2 C-terminus (setting [6]), 0.20 ± 0.03; at D631A HCN2 C-terminus (setting [7]), 0.63 ± 0.09; at I636D HCN2 C-terminus (setting [6]), 0.18 ± 0.04; on I636D HCN2 C-terminus (setting [7]) it was 0.56 ± 0.08; on L633A HCN2 C-terminus (setting [5]) it was 0.74 ± 0.09. Further, the n at I636A HCN2 C-terminus (setting [6]) was 0.23 ± 0.01; on I636A HCN2 C-terminus (setting [7]) it was 0.44 ± 0.02; at I630A HCN2 C-terminus (setting [6]), 0.24 ± 0.05; on I630A HCN2 C-terminus (setting [7]), 0.44 ± 0.05; at R591A HCN2 C-terminus (setting [5]) it was 2.15E-5 ± 9.20E-6; in [2] (setting [6]) it was 0.21 ± 0.01. Moreover, the n was 0.27 ± 0.01 in [2] (setting [7]); 0.20 ± 0.03 at T592A HCN2 C-terminus (setting [5]); 0.67 ± 0.09 at R635A HCN2 C-terminus; 0.23 ± 0.04 on D634A HCN2 C-terminus (setting [6]); 0.87 ± 0.14 at D634A HCN2 C-terminus (setting [7]). In [1], the “binding to R632A-HMT protein” value is given as “not detected”. In addition, the “fold difference between low- and high-affinity binding” value is 3 fold in assay [2] (found here) and 2.3 fold in assay [3]. In addition, in [2] (wild-type HCN2 C-terminus), the “increase of the high-affinity Kd compared with cAMP binding” value is listed as “threefold”. Moreover, the “increase of the low-affinity Kd compared with cAMP binding” value in [2] (wild-type HCN2 C-terminus) is reported as about 3.4 fold.

`Nc1ccn([C@@H]2O[C@@H]3COP(=O)(O)O[C@H]3[C@H]2O)c(=O)n1` [cCMP]: in the assay on HCN2 C-terminus, the promotion of tetramerization result was “not able to promote tetramerization”. Further, in the assay with HCN2 channel, the agonist type entry is given as “partial agonist”.

With `O=c1[nH]cnc2c1ncn2[C@@H]1O[C@@H]2COP(=O)(O)O[C@H]2[C@H]1O` [cIMP], the promotion of tetramerization entry in the assay on HCN2 C-terminus is “not able to promote tetramerization”. Moreover, the agonist type result in the assay with HCN2 channel is listed as “partial agonist”.

For cAMP, the n at K638A HCN2 C-terminus (setting [6]) is 0.38 ± 0.04; at K638A HCN2 C-terminus (setting [7]), 0.50 ± 0.03; on D631A HCN2 C-terminus (setting [6]), 0.21 ± 0.02; at D631A HCN2 C-terminus (setting [7]) it was 0.56 ± 0.04; at I636D HCN2 C-terminus (setting [6]), 0.56 ± 0.07; at I636D HCN2 C-terminus (setting [7]), 0.82 ± 0.02. In addition, the n on L633A HCN2 C-terminus (setting [6]) is 0.41 ± 0.02; on L633A HCN2 C-terminus (setting [7]) it was 0.69 ± 0.05; at I636A HCN2 C-terminus (setting [6]), 0.36 ± 0.01; on I636A HCN2 C-terminus (setting [7]), 0.60 ± 0.03; on I630A HCN2 C-terminus (setting [6]), 0.28± 0.03; on I630A HCN2 C-terminus (setting [7]), 0.69 ± 0.07. In addition, the n on R591A HCN2 C-terminus (setting [6]) came to 0.35 ± 0.02; at R591A HCN2 C-terminus (setting [7]), 0.70 ± 0.09; in assay [2] (setting [6]) it was 0.33 ± 0.02; in [2] (setting [7]), 0.66 ± 0.09; at T592A HCN2 C-terminus (setting [6]) it was 0.23 ± 0.01; at T592A HCN2 C-terminus (setting [7]), 0.56 ± 0.06. Besides, the n on D634A HCN2 C-terminus (setting [6]) stood at 0.26 ± 0.03; on D634A HCN2 C-terminus (setting [7]), 0.81 ± 0.03. For the same compound, the “binding to R632A-HMT protein” value in assay [1] is listed as “not detected”. For the same compound, the Hill coefficient with HCN2 channel was about 1. In addition, the EC50 in the assay with HCN2 channel (read-out: EC50 determined by the Hill equation) was about 100 nM. Besides, in [2] (setting [15]), the “ΔCp, high-affinity binding” value was −159 cal/mol/°C. In assay [2] (setting [15]), the “ΔCp, low-affinity binding” value was −898 cal/mol/°C.

These data come from article PMC6785730 (The Journal of General Physiology, 2019).
